XBP1 UPR activ = adaptive UPR (XBP1) activation. AID 463104. activation, % at 20 µM. CHO-XBP1 luciferase reporter, IRE1-XBP1 UPR activation, luminescence; percent of tunicamycin response, DMSO as zero. 330,000 compounds, 0.33% hits;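 active means versus positive control, 20 µM dose yields 30% or more activation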
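Signal: luciferase luminescence; Assay system: CHO-XBP1 luciferase reporter cells; Amount: one thousand reporter cells per well; Dosing: 20 µM single concentration, DMSO 1%; Benchmarks: high control tunicamycin 10 µg/mL final, low control DMSO vehicle only; Schedule: 6 h compound exposure at 37 °C, 5% CO2; Evaluation: percent activation relative to tunicamycin reference.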
Mdm2 MdmX PPI = human Mdm2/MdmX binding inhibition; O15151+Q00987; SaOS-2 split-luciferase Mdm2/MdmX complementation, luminescence; inhibition, % at 8 µM; 330,000 compounds, 3% hits;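 active means inhibition of at least 50% at 8 µM in the primary screen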
Target sequence (O15151 whole entry, looked up): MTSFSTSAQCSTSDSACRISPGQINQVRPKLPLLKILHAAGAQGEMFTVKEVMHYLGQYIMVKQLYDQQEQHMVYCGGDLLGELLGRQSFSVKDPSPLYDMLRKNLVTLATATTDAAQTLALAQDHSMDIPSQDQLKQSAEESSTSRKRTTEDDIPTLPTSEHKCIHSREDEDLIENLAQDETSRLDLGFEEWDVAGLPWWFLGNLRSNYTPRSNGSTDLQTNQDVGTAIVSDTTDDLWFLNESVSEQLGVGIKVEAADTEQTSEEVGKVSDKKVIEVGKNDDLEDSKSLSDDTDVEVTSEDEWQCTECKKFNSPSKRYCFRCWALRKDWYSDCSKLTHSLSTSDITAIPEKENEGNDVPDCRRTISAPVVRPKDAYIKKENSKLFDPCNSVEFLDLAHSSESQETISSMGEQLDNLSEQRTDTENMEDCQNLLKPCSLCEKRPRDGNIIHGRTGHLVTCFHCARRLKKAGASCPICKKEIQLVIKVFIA
Target sequence (Q00987 whole entry, looked up): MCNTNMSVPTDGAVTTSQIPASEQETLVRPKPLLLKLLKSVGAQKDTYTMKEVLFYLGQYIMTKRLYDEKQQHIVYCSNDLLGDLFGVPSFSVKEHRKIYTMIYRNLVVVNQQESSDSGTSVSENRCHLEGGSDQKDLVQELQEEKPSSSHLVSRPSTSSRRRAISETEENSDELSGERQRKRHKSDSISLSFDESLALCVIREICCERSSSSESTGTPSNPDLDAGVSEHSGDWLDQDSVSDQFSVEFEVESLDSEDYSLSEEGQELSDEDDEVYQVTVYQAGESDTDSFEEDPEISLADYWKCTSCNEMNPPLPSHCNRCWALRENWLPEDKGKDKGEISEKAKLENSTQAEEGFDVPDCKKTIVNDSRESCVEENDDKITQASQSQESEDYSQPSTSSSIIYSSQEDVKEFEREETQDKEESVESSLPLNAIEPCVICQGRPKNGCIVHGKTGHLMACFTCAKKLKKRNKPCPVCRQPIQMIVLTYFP
ABHD5-PLIN5 inh = ABHD5-PLIN5 protein interaction inhibition. Q00G26+Q8WTS1. 360,000 compounds, 0.78% hits. AID 602281. Split G. princeps luciferase complementation, luminescence, 4 h. inhibition, % at 4 µM;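 active means inhibition above the mean inhibition across every tested compound plus 3 SD, cut at about 22% in these data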
UPR CHOP act = activators of apoptotic arm of unfolded protein response (CHOP). CHO-CHOP luciferase reporter, UPR activation, luminescence; percent of tunicamycin response over DMSO baseline. activation, % at 10 µM. 330,000 compounds, 0.34% hits. AID 449763;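 active means at 10 µM dose, activation of 40% or more, normalized to positive control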
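Material: CHO-CHOP cells, stable luciferase reporter of PERK-eIF2a-CHOP signalling; quantity: 500 reporter cells seeded per well; buffer or medium: F12 medium containing 10% fetal bovine serum; compound: one dose, 10 µM in 0.5% DMSO; incubation: 6 h compound treatment, 37 °C; measured by: Steady-Glo luciferase luminescence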
Exocytosis inh = lytic granule exocytosis inhibition; inhibition, % at 10 µM; AID 651702; 360,000 compounds, 0.66% hits; TALL-104 LAMP-1 surface exposure, flow cytometry; cells stimulated with thapsigargin and PMA;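 active means inhibition above about 55%, limit read from the data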
Mdm2-MdmX conf = confirmation of human Mdm2/MdmX interaction inhibitors; shares compounds with Mdm2 MdmX PPI; Mdm2-MdmX binding, luminescent assay; inhibition, % at 8 µM; 10,000 compounds, 55% hits; AID 489028; in the data active means inhibition above about 40%
FLuc counter = counter-screen for Mdm2/MdmX inhibitors: full-length luciferase; shares compounds with Mdm2 MdmX PPI; SaOS-2 full-length luciferase counterscreen, luminescence; inhibition, % at 8 µM; 6,200 compounds, 77% hits;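 active means mean inhibition at 8 µM reaching about 37%, which flags the compound as non-specific, limit read from the data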;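 further: p53-null SaOS-2 cells with luciferase driven by a doxycycline-inducible promoter; compound on cells about two nights before reading with doxycycline added after day one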
Of the large screens only hits and unclear results are named; the others gave an inactive call (follow-up assays come after a bar, where shown). This is a sample that favours compounds with a hit; in the whole collection about 4% have one here.

Cc1c(NC(=O)c2cc(-c3cccs3)nc3ccccc23)c(=O)n(-c2ccccc2)n1C	Mdm2 MdmX PPI 56.6 | Mdm2-MdmX conf inactive
Cc1nnc2ccc(-c3ccc(NS(=O)(=O)c4ccccc4[N+](=O)[O-])cc3)nn12	none
CCN(CC)c1ccc2c(cc1=O)[C@@H](NC)CCc1cc(OC)c(OC)c(OC)c1-2	Mdm2 MdmX PPI 69 | Mdm2-MdmX conf 61 | FLuc counter 90
CCN(CC)c1ccc(N2C(=O)/C(=C/c3cccs3)SC2=S)cc1	Mdm2 MdmX PPI 52.2 | Mdm2-MdmX conf inactive
CC(Nc1nc(-c2ccc(Cl)cc2)cs1)c1nc2cc(Cl)c(N3CCCCC3)cc2n1CCOCCO (configuration not stated)	Mdm2 MdmX PPI 51.1 | Mdm2-MdmX conf inactive
COc1ccc(/C=N/Nc2nc(N3CCCCC3)nc(N3CCCCC3)n2)cc1[N+](=O)[O-]	none
CC(=O)Nc1cccc(NC(=O)CSc2ncc(C(=O)Nc3ccc(F)cc3)c(=O)n2C)c1	none
COc1ccc([C@H]2CC(=O)C=C(c3cc(Br)ccc3OC)C2)cc1	Mdm2 MdmX PPI 50 | Mdm2-MdmX conf 44 | FLuc counter 47
CC1(C)Cc2c(sc(NC(=O)COc3ccc(Cl)cc3)c2C(N)=O)C(C)(C)N1	none
O=C(O)c1oc2ccccc2c1-n1cccc1	none
COc1ccc(-c2nn(-c3ccccc3)cc2/C=N/NC(=S)NC(C)C)cc1OC	none
COc1ccc(OC)c(N=c2ssnc2Cl)c1	none
COC(=O)c1c(NC(=O)c2cccc(N3C(=O)CCC3=O)c2)sc2c1CCN(C(C)=O)C2	none
CCCCSc1nnc([C@@H]2CCCN2C(=O)OC(C)(C)C)o1	none
CCn1nc(C)cc1C(=O)NC1CC(C)(C)Cc2c1cnn2-c1cccc(F)c1 (configuration not stated)	none
Cc1nn(-c2ccccc2)c(N)c1C(c1ccc(C(C)C)cc1)c1c(C)nn(-c2ccccc2)c1N	none
COC(=O)c1ccc(C2c3[nH]c4ccccc4c3C[C@H]3C(=O)N(C4CCN(Cc5ccccc5)CC4)CC(=O)N23)cc1 (some centres not stated)	none
O=C(N/N=C/C=C/c1ccccc1[N+](=O)[O-])c1cccnc1	none
CC(NC(=O)COC(=O)c1ccccc1O)c1ccccc1 (configuration not stated)	none (no result: XBP1 UPR activ, Mdm2 MdmX PPI, UPR CHOP act)
CCOc1cc(CNCCc2ccc(S(N)(=O)=O)cc2)ccc1OCc1ccccc1	none (no result: XBP1 UPR activ, Mdm2 MdmX PPI, UPR CHOP act)
N/C(Cc1cccc2ccccc12)=N\OC(=O)c1ccccc1F	none
CC(=O)Nc1nc2ccccc2n1Cc1ccccc1C	Mdm2 MdmX PPI 79 | Mdm2-MdmX conf 59 | FLuc counter 71
C[C@@H]1CN([C@@H](C)CO)S(=O)(=O)c2ccc(Br)cc2O[C@@H]1CN(C)C(=O)c1ccncc1	none (no result: XBP1 UPR activ, Mdm2 MdmX PPI, UPR CHOP act)
CC(=O)OC1CC(C)N(C(=O)c2ccccc2)c2ccc(C)cc21 (configuration not stated)	none
C#CC[N+](C)(C)CCCCCCCCC	Mdm2 MdmX PPI 51 | Mdm2-MdmX conf 49 | FLuc counter 74
COC(=O)c1c(NC(=S)NN2CCOCC2)sc2c1CCCC2	none
COCCN1CCN(c2cc(-c3ccccc3)nc3cc(-c4cccc(F)c4)nn23)CC1	Mdm2 MdmX PPI 51 | Mdm2-MdmX conf inactive
O=C(NNS(=O)(=O)c1ccc(F)cc1)c1ccc([N+](=O)[O-])cc1	none
COc1cc2cncc(Cc3ccc(Cl)cc3)c2cc1OC	Mdm2 MdmX PPI 69 | Mdm2-MdmX conf 65 | FLuc counter inactive
O=C(CSc1nc(-c2ccccc2)c(-c2ccccc2)[nH]1)NCc1ccco1	Mdm2 MdmX PPI 53.4 | Mdm2-MdmX conf 55.8 | FLuc counter 73.2
CCOC(=O)C1CCN(Cc2nnnn2CCc2ccccc2)CC1	none
N/C(=N\OC(=O)c1cccc2ccccc12)c1ccc(Br)cc1	Mdm2 MdmX PPI 98.3 | Mdm2-MdmX conf 79.8 | FLuc counter 93.6
Cc1cc(NC(=S)NC(=O)c2ccccc2)ccc1-c1cc2ccccc2oc1=O	none
COc1cc(O)c(CC=C(C)C)c(O)c1C(=O)CCc1ccc(O)cc1	Mdm2 MdmX PPI 55 | Mdm2-MdmX conf inactive
COc1ccc(Cn2c3ccc(OC)cc3c3nc4ccccc4nc32)cc1	Mdm2 MdmX PPI 51 | Mdm2-MdmX conf inactive
CCCCCc1ccc(OCCOCCn2c[n+](C)c3ccccc32)c(CCCCC)c1	none (no result: XBP1 UPR activ, Mdm2 MdmX PPI, UPR CHOP act)
Cc1ccc(C(=O)OCC(=O)c2ccc(CC(=O)N3CCOCC3)s2)c(C)c1	none
O=C(Nc1nnc(-c2ccccc2SCc2ccccc2F)s1)Nc1ccccc1F	Mdm2 MdmX PPI 78.8 | Mdm2-MdmX conf 65.7 | FLuc counter 100.9
OCCOc1ccc(CN2CCCC(N3CCN(c4ccc(F)cc4)CC3)C2)cc1 (configuration not stated)	none
O=C(c1cnn2c(C(F)F)cc(-c3ccccc3)nc12)N1CCc2ccccc21	none
COCCn1c(C)cc(C(=O)COC(=O)c2cccc(O)c2)c1C	Mdm2 MdmX PPI 74 | Mdm2-MdmX conf 85 | FLuc counter 71
COc1ccc(-c2nn(-c3ccccc3)cc2/C=N/NC(=O)c2ccc(Br)o2)cc1	Mdm2 MdmX PPI 68 | Mdm2-MdmX conf inactive
C/C(=N\NC(=O)c1cc(-c2cccnc2)nc2ccccc12)c1ccc(O)cc1O	Mdm2 MdmX PPI 65.8 | Mdm2-MdmX conf 79.5 | FLuc counter inactive
CCn1c(=O)c2c(cnn2C)c2ccccc21	Mdm2 MdmX PPI 81 | Mdm2-MdmX conf inactive
COC(=O)c1cc(/C=C/c2ccccc2)on1	none
COC(=O)c1ccc(-n2ccnc2)cc1	none
COc1cccc(/C=C/C(=C2/C(=O)N(c3ccccc3)N=C2C)c2ccc(Br)cc2)c1OC	Mdm2 MdmX PPI 58.7 | Mdm2-MdmX conf inactive
Cc1ccc(NC2=C/C(=N\S(=O)(=O)c3cccs3)c3ccccc3C2=O)c(C)c1	Mdm2 MdmX PPI 84.5 | Mdm2-MdmX conf 100.0 | FLuc counter 51.9
COc1ccc(C(NC(=O)c2c(F)c(F)c(F)c(F)c2F)c2ccccc2)cc1 (configuration not stated)	Mdm2 MdmX PPI 77.4 | Mdm2-MdmX conf inactive
Cc1ccc([N+](=O)[O-])cc1NC(=S)NC(=O)c1cccs1	Mdm2 MdmX PPI 62 | Mdm2-MdmX conf inactive
C=C(NC(=O)C(=C)NC(=O)c1csc(C2=NC3c4csc(n4)C4NC(=O)c5csc(n5)C([C@@](C)(O)C(C)O)NC(=O)C5CSC(=N5)/C(=C\C)NC(=O)C(C(C)O)NC(=O)c5csc(n5)[C@]3(CC2)NC(=O)C(C)NC(=O)C(=C)NC(=O)C(C)NC(=O)C(C(C)CC)NC2C=Cc3c(C(C)O)cc(nc3C2O)C(=O)OC4C)n1)C(N)=O (some centres not stated)	Mdm2 MdmX PPI 94 (no result: ABHD5-PLIN5 inh, Exocytosis inh) | Mdm2-MdmX conf 56 | FLuc counter 58

Compound activity from PubChem BioAssay.
